Converted amounts (≈) assume the structure as drawn. The source made the active and inactive calls. No cut-off for these calls is given here.
What was measured:
B16-F10 [1] = assay: Induction of endoplasmic reticulum stress in C57BL/6J mouse B16F10 cells assessed as upregulation of GRP78 level at 0.625 ug/mL after 24 hrs by immunoblot analysis; assay type: functional, cell-based
How it was run: (§1)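 Treated B16F10 cells were PBS-washed and lysed in 50 mM Tris-Cl, 150 mM NaCl, 0.2% Triton X-100, aprotinin and PMSF, then spun at 4 °C. Protein was equalised by BCA. Lysates were run on 10% SDS-PAGE, transferred to PVDF, blocked with 2% gelatin and probed with specific primary antibodies (TRP-1 blots: 0–0.625 μg/mL for 24 h).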

B16-F10 [2] = assay: Induction of endoplasmic reticulum stress in C57BL/6J mouse B16F10 cells assessed as deglycosylated TRP1 level at 0.6 ug/mL after 24 hrs by immunoblot analysis; assay type: functional, cell-based; how it was run: as §1
B16-F10 [3] = assay: Induction of endoplasmic reticulum stress in C57BL/6J mouse B16F10 cells assessed as abnormally glycosylated TRP1 level at 0.6 ug/mL incubated for 12 hrs measured 1 hr post peptide N-glycosidase F-treatment by immunoblot analysis; assay type: functional, cell-based
How it was run: (§2)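 Lysates of treated B16F10 cells were prepared in RIPA buffer. Protein (10 μg) was digested with 100 units endoglycosidase H or peptide N-glycosidase F at 37 °C for 1 h, then immunoblotted for TRP-1 to separate EndoH-sensitive and EndoH-resistant glycoforms.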

HaCaT [4] = assay: Selectivity ratio of IC50 for human HaCaT cells to IC50 for mouse B16F10 cells; assay type: functional
[5] = Cytotoxicity against mouse TM3 cells after 48 hrs by SRB assay; assay type: functional, cell-based; details: TM3, 48 h
How it was run: (§3)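 B16F10 and TM3 cells in 96-well plates were exposed to serial dilutions (0.08–5 μg/mL) for 24 or 48 h. Proteins were fixed with 50% TCA, stained with 0.4% SRB in 1% acetic acid, rinsed with 1% acetic acid, and the dye was dissolved in 10 mM Tris base (pH 10.5). Absorbance was read at 570 nm. Triplicates in at least three separate experiments; IC50 from concentration–response.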

[6] = Selectivity ratio of IC50 for mouse Melan-a cells to IC50 for mouse TM3 cells; assay type: functional
B16-F10 [7] = assay: Induction of autophagy in C57BL/6J mouse B16F10 cells assessed as LC3-TYR colocalization at 0.625 to 2.5 ug/mL after 24 hrs by fluorescence microscopy; assay type: functional, cell-based
How it was run: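 B16F10 cells on sterile coverslips were exposed to 0, 0.625, 1.25 or 2.5 μg/mL for 24 h, PBS-washed and paraformaldehyde-fixed. They were co-stained with anti-tyrosinase and anti-LC3, then AlexaFluor-488/594 secondary IgG. DAPI counterstain. Confocal microscopy used to score yellow overlap.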

B16-F10 [8] = assay: Selectivity ratio of IC50 for mouse Melan-a cells to IC50 for mouse B16F10 cells; assay type: functional
B16-F10 [9] = assay: Cytotoxicity against C57BL/6J mouse B16F10 cells assessed as cell viability after 24 hrs by SRB assay relative to control; assay type: functional
How it was run: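 B16F10 cells (20 000/0.1 mL) were given serial concentrations (0.08–5 μg/mL) for 24 h. SRB read-out: TCA fixation, 0.4% SRB staining, acetic acid rinses, solubilisation in 10 mM Tris (pH 10.5), absorbance at 570 nm. Viability expressed relative to untreated control; triplicates in at least three experiments.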

B16-F10 [10] = assay: Induction of endoplasmic reticulum stress in C57BL/6J mouse B16F10 cells assessed as upregulation of GRP78 level after 24 hrs by immunofluorescence staining method; assay type: functional, cell-based
How it was run: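 B16F10 cells (20 000/mL) on gelatinized coverslips were treated with 0, 0.31, 0.625, 1.25 or 2.5 μg/mL for 24 h. Fixed in 4% paraformaldehyde and immunostained for GRP78, with Alexa-594-conjugated secondary IgG. DAPI counterstain; confocal imaging.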

B16-F10 [11] = assay: Induction of endoplasmic reticulum stress in C57BL/6J mouse B16F10 cells assessed as immature TRP1 level at 0.6 ug/mL incubated for 12 to 24 hrs measured 1 hr post endoglycosidase H-treatment by immunoblot analysis; assay type: functional, cell-based; how it was run: as §2
B16-F10 [12] = assay: Induction of autophagy in C57BL/6J mouse B16F10 cells assessed as LC32 accumulation at 0.6 ug/mL by immunoblot analysis; assay type: functional, cell-based; how it was run: as §1
B16-F10 [13] = assay: Induction of apoptosis in C57BL/6J mouse B16F10 cells assessed as Bcl2 activation at 0.6 ug/mL up to 48 hrs by immunoblot analysis; assay type: functional, cell-based
B16-F10 [14] = assay: Decrease in TRP1 level in C57BL/6J mouse B16F10 cells assessed as depigmentation after 48 hrs; assay type: functional, cell-based
HaCaT [15] = assay: Selectivity ratio of IC50 for human HaCaT cells to IC50 for mouse TM3 cells; assay type: functional
B16-F10 [16] = assay: Induction of endoplasmic reticulum stress in C57BL/6J mouse B16F10 cells assessed as upregulation of GRP78 level at 0.625 ug/mL after 12 hrs by immunoblot analysis; assay type: functional, cell-based; how it was run: as §1
B16-F10 [17] = assay: Cytotoxicity against C57BL/6J mouse B16F10 cells after 24 hrs by SRB assay; assay type: functional, cell-based; details: B16-F10, 24 h; how it was run: as §3
B16-F10 [18] = assay: Induction of endoplasmic reticulum stress in C57BL/6J mouse B16F10 cells assessed as upregulation of HSC70 level at 0.625 ug/mL after 12 hrs by immunoblot analysis; assay type: functional, cell-based; how it was run: as §1
B16-F10 [19] = assay: Induction of endoplasmic reticulum stress in C57BL/6J mouse B16F10 cells assessed as upregulation of HSC70 level at 0.625 ug/mL after 24 hrs by immunoblot analysis; assay type: functional, cell-based; how it was run: as §1
B16-F10 [20] = assay: Induction of endoplasmic reticulum stress in C57BL/6J mouse B16F10 cells assessed as immature TRP1 level at 0.6 ug/mL after 24 hrs by immunoblot analysis; assay type: functional, cell-based; how it was run: as §1
B16-F10 [21] = assay: Cytotoxicity against C57BL/6J mouse B16F10 cells after 48 hrs by SRB assay; assay type: functional, cell-based; details: B16-F10, 48 h; how it was run: as §3
HT-29 [22] = assay: Selectivity ratio of IC50 for human HT-29 cells to IC50 for mouse TM3 cells; assay type: functional
HT-29 [23] = assay: Selectivity ratio of IC50 for human HT-29 cells to IC50 for mouse B16F10 cells; assay type: functional

SMILES: C\C(=C/C=C/C(C)=C1/C(=O)C[C@H]2[C@@]3(C)CCC(=O)C(C)(C)[C@@H]3CC[C@]12C)c1ccc(C)c(=O)o1 [STELLETIN A]
- Activity (B16-F10 [1]): inactive
- Activity (B16-F10 [2]): Active
- Activity (B16-F10 [3]): Active
- Ratio IC50 (HaCaT [4]): 10
- IC50 [5]: 0.8 µg/mL (≈ 1.73 µM)
- Ratio IC50 [6]: 10
- Activity (B16-F10 [7]): Active
- Ratio IC50 (B16-F10 [8]): 10
- Activity (B16-F10 [9]): 70%
- Activity (B16-F10 [10]): Dose-dependent effect
- Activity (B16-F10 [11]): Active
- Activity (B16-F10 [12]): Active
- Activity (B16-F10 [13]): inactive
- Activity (B16-F10 [14]): Active
- Ratio IC50 (HaCaT [15]): 10
- Activity (B16-F10 [16]): Active
- IC50 (B16-F10 [17]): 2 µg/mL (≈ 4.32 µM)
- Activity (B16-F10 [18]): Active
- Activity (B16-F10 [19]): inactive
- Activity (B16-F10 [20]): Active
- IC50 (B16-F10 [21]): 0.15 µg/mL (≈ 0.324 µM)
- Ratio IC50 (HT-29 [22]): 10
- Ratio IC50 (HT-29 [23]): 10
